This passage reports inhibition, IC50 and Activity results from ChEMBL document CHEMBL4814013, “Scaffold repurposing of fendiline: Identification of potent KRAS plasma membrane localization inhibitors” (Eur J Med Chem, 2021).

The source made the active and inactive calls. The rule behind the calls is not given here.

The subject of series [1] is Mus musculus. Put plainly: In vivo inhibition of Ca2+ channel in nu/nu mouse xenografted with human MIA PaCa-2 cells harboring KRAS mutation assessed as blood vessel dialation in tumor at 1 to 5 mg/kg, ip administered once daily for 5 days with 2 days break by immunostaining. Format: functional, organism-based. To be noted: dose 1-5 mg/kg, time 5.0 day. (In general: Xenograft models place foreign cells or tissue in a host animal.)

In series [2] the test system is MDCK. In words: Reduction in expression of human GFP-tagged ASM transfected in dog MDCK cells at 5 uM incubated for 48 hrs by western blot analysis. The class given is functional, cell-based. To be noted: Canis lupus familiaris. A digest of the protocol: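 SMPD1-GFP-expressing MDCK cells treated 48 h with 5 µM compound, washed in cold PBS and lysed in Tris pH 7.5 buffer with NaF, EGTA, DTT, vanadate, 1% NP40 and protease inhibitors. 20 µg of protein resolved by SDS-PAGE and immunoblotted. Signals detected by enhanced chemiluminescence and quantified by densitometry.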
(In general: A western blot detects proteins with antibodies after separation by electrophoresis.)

Series [3] deals with MEF. In words: Cytotoxicity against mouse MEF cells expressing BRAF V600E mutant and wild type KRAS assessed as reduction in cell growth incubated for 72 hrs by CyQuant proliferation assay. The class given is functional, cell-based. The essentials: (§1)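 Cells seeded in 96-well plates; after 24 h fresh growth medium with 0.1% DMSO vehicle or drug added (highest dose 30 µM for cancer lines), grown 72 h at 37 °C, 5% CO2. Live cell number measured by CyQUANT fluorescence. IC50 from three independent experiments. MEFs were isogenic lines carrying oncogenic BRAF or KRAS.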

For the next series, the system named is NCI-H522. Put plainly: Antiproliferative activity against human NCI-H522 cells expressing wild type KRAS assessed as reduction in cell growth incubated for 72 hrs by CyQuant proliferation assay. The class given is functional, cell-based. To be noted: NCI-H522, 72 h. The essentials: as §1
The nature of series [4]: Antiproliferative activity against human MOH cells expressing KRAS mutant assessed as reduction in cell growth incubated for 72 hrs by CyQuant proliferation assay. The class given is functional, cell-based. A digest of the protocol:
as §1

Series [5] in a line: Inhibition of ASM in dog MDCK cells co-expressing recombinant full length mGFP-tagged KRAS G12V mutant and mCherry-CAAX assessed as reduction in plasma membrane localization of KRAS mutant incubated for 48 hrs by confocal microscopic analysis. The class given is cell membranes, Canis lupus familiaris. A digest of the protocol: (§2)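 MDCK cells stably co-expressing mGFP-KRAS G12V or mGFP-LactC2 with mCherry-CAAX (HRAS 179–189 C181S/C184S) grown on coverslips in DMEM/10% FBS. Treated 48 h with 0.1% DMSO or graded drug, fixed in 4% paraformaldehyde, then quantitative confocal imaging. Mislocalization scored as the Manders fraction of mCherry-CAAX co-localizing with the GFP probe. IC50 and Emax from three independent experiments.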

A further series relates to KLE. In words: Antiproliferative activity against human KLE cells expressing wild type KRAS assessed as reduction in cell growth upto 30 uM incubated for 72 hrs by CyQuant proliferation assay. Format: functional, cell-based. To be noted: dose microM <=30, time 72.0 hrs. A digest of the protocol:
as §1

The subject of another series is Ishikawa. In words: Antiproliferative activity against human Ishikawa cells expressing wild type KRAS assessed as reduction in cell growth incubated for 72 hrs by CyQuant proliferation assay. The class given is functional, cell-based. A digest of the protocol:
as §1

In series [6] the test system is MEF. Put plainly: Antiproliferative activity against mouse MEF cells expressing KRAS G12V mutant assessed as reduction in cell growth incubated for 72 hrs by CyQuant proliferation assay. Format: functional, cell-based. A digest of the protocol: as §1
Series [7] has as its system MDCK. Put plainly: Cytotoxicity against dog MDCK cells at 30 uM. The class given is functional, cell-based. To be noted: Canis lupus familiaris.
In another series the test system is SK-CO-1. In words: Antiproliferative activity against human SK-CO-1 cells expressing mutant KRAS assessed as reduction in cell growth incubated for 72 hrs by CyQuant proliferation assay. The class given is functional, cell-based. To be noted: SK-CO-1, 72 h. The essentials:
as §1

The nature of series [8]: Antiproliferative activity against human MPANC96 cells expressing KRAS mutant assessed as reduction in cell growth incubated for 72 hrs by CyQuant proliferation assay. The class given is functional, cell-based. To be noted: MPANC96, 72 h. A digest of the protocol: as §1
The subject of series [9] is Mus musculus. In words: In vivo inhibition of ASM in nu/nu mouse xenografted with human MIA PaCa-2 cells harboring KRAS mutation assessed as increase in SM accumulation in tumor at 12.5 mg/kg, ip administered once daily for 5 days with 2 days break by GFP-lysenin staining based confocal laser microscopy. The class given is functional, organism-based. To be noted: time 5.0 day. A digest of the protocol:
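Sections of MiaPaCa-2 xenograft tumors from i.p.-treated nu/nu mice (12.5 mg/kg) stained with GFP-tagged lysenin to detect sphingomyelin.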

Series [10] has as its system MDCK. Put plainly: Inhibition of ASM in dog MDCK cells co-expressing recombinant full length GFP-tagged LactC2 and mCherry-CAAX assessed as reduction in plasma membrane localization of LactC2 incubated for 48 hrs by confocal microscopic analysis. To be noted: Canis lupus familiaris. Format: cell membranes. The essentials: as §2
Series [11] is described as follows: Toxicity in nu/nu mouse xenografted with human MIA PaCa-2 cells assessed as effect on body weight at 1 to 5 mg/kg, ip administered once daily for 5 days with 2 days break. The class given is organism-based. To be noted: in vivo, 120 h, dose 1-5 mg/kg, time 5 day.
In series [12] the target is T1, Sphingomyelin phosphodiesterase (Homo sapiens) (UniProt P17405).
T1 sequence (whole entry): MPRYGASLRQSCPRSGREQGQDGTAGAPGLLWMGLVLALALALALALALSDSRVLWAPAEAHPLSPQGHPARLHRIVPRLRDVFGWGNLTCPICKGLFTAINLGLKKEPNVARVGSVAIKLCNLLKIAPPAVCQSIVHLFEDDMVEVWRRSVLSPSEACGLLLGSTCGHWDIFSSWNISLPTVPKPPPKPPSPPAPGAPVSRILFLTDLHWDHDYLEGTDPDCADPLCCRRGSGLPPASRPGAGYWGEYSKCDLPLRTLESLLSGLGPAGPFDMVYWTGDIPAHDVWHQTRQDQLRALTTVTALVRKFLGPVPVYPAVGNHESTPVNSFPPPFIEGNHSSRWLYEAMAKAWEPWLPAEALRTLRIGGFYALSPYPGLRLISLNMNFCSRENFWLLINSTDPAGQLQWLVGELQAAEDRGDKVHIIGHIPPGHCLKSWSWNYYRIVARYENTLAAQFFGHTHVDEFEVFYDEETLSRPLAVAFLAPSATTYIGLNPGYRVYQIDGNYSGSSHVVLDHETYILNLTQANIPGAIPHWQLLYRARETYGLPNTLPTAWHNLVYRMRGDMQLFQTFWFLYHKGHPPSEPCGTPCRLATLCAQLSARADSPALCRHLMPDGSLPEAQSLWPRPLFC
In words: Inhibition of human GFP-tagged ASM expressed in dog MDCK cells using sphingomyelin as substrate at 5 uM incubated for 48 hrs by Amplex Red dye based fluorescence analysis. Format: cell-based. The essentials:
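MDCK cells stably expressing human SMPD1-GFP treated 48 h at 5 µM. Whole-cell lysate, made without DTT, mixed with 50 mM sodium acetate pH 5.0 plus sphingomyelin and held 1 h at 37 °C. pH then raised to 7.4 with Amplex Red mix (100 µM Amplex Red, 2 U/mL HRP, 0.2 U/mL choline oxidase, 8 U/mL alkaline phosphatase, 100 mM Tris pH 8.0), 60 min at 37 °C. Fluorescence read at Ex 540/Em 590 nm. Controls: 0.1 U/mL SMase (positive), buffer alone (negative).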

Turning to `COc1ccc([C@@H](C)N(CC=C(c2ccccc2)c2ccccc2)CCN2CCCC2)cc1`, in the series with Mus musculus [1], the inhibition result is “inactive”. The inhibition entry (in the series with MDCK [2]; with Mus musculus [9]; in the series on MDCK [10]; in series [12]) was “Active” in each case. Further, the 50% inhibitory concentration (IC50) (in general, the concentration needed to halve the response being measured) in the series on MEF [3] turned out to be 8.5 µM; in the series with NCI-H522 it was 27.3 µM; in [4], 3.6 µM; in series [5] it was 0.3 µM; with Ishikawa, 17.3 µM; in the series with MEF [6], 2.6 µM. Further, the IC50 in the series with SK-CO-1 is 3 µM; in series [8] it was 3.8 µM. Also, the outcome in the series on KLE was inactive. Also, the outcome in the series on MDCK [7] was Active. Also, in series [11], the Activity entry is “Non-Toxic”.
In the case of `COc1ccc([C@@H](C)N(CC=C(c2ccccc2)c2ccccc2)CCCN2CCN(C)CC2)cc1`, the inhibition result in the series with Mus musculus [1], with MDCK [2] and in the series on Mus musculus [9] was “inactive” throughout. Moreover, the 50% inhibitory concentration (IC50) stood at 7.9 µM in the series with MEF [3]; 23.5 µM with NCI-H522; 3.8 µM in [4]; 0.02 µM in [5]; 11 µM in the series on Ishikawa; 2.9 µM in the series on MEF [6]. For the same molecule, the concentration for half-maximal inhibition (IC50) with SK-CO-1 stood at 3.5 µM; in series [8] it was 4.2 µM. In the series on KLE, the result was inactive. Moreover, in the series on MDCK [7], the result was Active. Besides, the inhibition entry (with MDCK [10]; in series [12]) was “Active” in each case. Besides, in series [11], the Activity result is “Non-Toxic”.
